# Experimental data taken from ChEMBL document CHEMBL4392838, “Binding pocket-based design, synthesis and biological evaluation of novel selective BRD4-BD1 inhibitors” (Bioorg Med Chem, 2019).
# The source made the active and inactive calls. No cut-off for these calls is given here.
# Legend:
# [1] = target: T1, Bromodomain-containing protein 4 (Homo sapiens, UniProt O60885); test: Inhibition of biotinylated H4 K5,8,12,16Ac peptide binding to GST-tagged BRD4 bromodomain1 (unknown origin) at 100 uM measured after 60 mins by AlphaScreen assay relative to control
# How it was run: (§1)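 AlphaScreen proximity assay measuring binding of the tetra-acetylated (K5,8,12,16Ac) biotinylated histone H4 peptide to recombinant BRD4 BD1 or BD2. Buffer was 50 mM HEPES with BSA, at 1% DMSO in the 10X compound dilutions. Compound, bromodomain, peptide and histidine-conjugated acceptor beads were incubated 60 min at room temperature. Streptavidin donor beads were then added for 30 min in the dark, and the endpoint Alpha signal read. Inhibition taken at 100 µM, mean of three independent experiments.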
# [2] = target: T1, Bromodomain-containing protein 4; test: Inhibition of biotinylated H4 K5,8,12,16Ac peptide binding to GST-tagged BRD4 bromodomain2 (unknown origin) at 100 uM measured after 60 mins by AlphaScreen assay relative to control; how it was run: as §1
# [3] = Antifibrotic activity against human LX2 cells assessed as reduction in cell growth measured after 48 hrs by MTT assay; type: functional, cell-based; settings: LX-2, 48 h
# How it was run: (§2)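 Cells grown at 37 °C in 5% CO2. MCF-7, A549 and HT-29 cells were kept in RPMI 1640 with 10% FBS and pen/strep. HepG2, A375, NRK-49F and LX-2 cells were kept in high-glucose DMEM with 10% FBS and pen/strep. HLF-1 cells were kept in DMEM/F-12 (1:1) with 10% FBS. Cells seeded for exponential growth, exposed to a concentration range for 48 h, then MTT added for 4 h at 37 °C. Formazan dissolved in DMSO, absorbance read at 490 nm, IC50 fitted.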
# [4] = system: NRK-49F; test: Antifibrotic activity against rat NRK-49F cells assessed as reduction in cell growth measured after 48 hrs by MTT assay; type: functional, cell-based; how it was run: as §2
# [5] = system: A-375; test: Antiproliferative activity against human A375 cells assessed as reduction in cell growth measured after 48 hrs by MTT assay; type: functional, cell-based; settings: A-375, 48 h; how it was run: as §2
# [6] = system: A549; test: Antiproliferative activity against human A549 cells assessed as reduction in cell growth measured after 48 hrs by MTT assay; type: functional, cell-based; settings: A549, 48 h; how it was run: as §2
# [7] = system: MCF7; test: Antiproliferative activity against human MCF7 cells assessed as reduction in cell growth measured after 48 hrs by MTT assay; type: functional, cell-based; settings: MCF7, 48 h; how it was run: as §2
# [8] = system: A-375; test: Induction of apoptosis in human A375 cells at 10 uM measured after 24 hrs by Annexin V-FITC/propidium iodide staining based fluorescence microscopic analysis; type: functional, cell-based
# [9] = system: HT-29; test: Antiproliferative activity against human HT-29 cells assessed as reduction in cell growth measured after 48 hrs by MTT assay; type: functional, cell-based; settings: HT-29, 48 h; how it was run: as §2
# [10] = system: L02; test: Cytotoxicity against human LO2 cells assessed as reduction in cell growth measured after 24 hrs by MTT assay; type: cell-based; settings: L02, 24 h
# [11] = Antifibrotic activity against human HLF1 cells assessed as reduction in cell growth measured after 48 hrs by MTT assay; type: functional, cell-based; settings: HLF1, 48 h; how it was run: as §2
# [12] = system: HepG2; test: Antiproliferative activity against human HepG2 cells assessed as reduction in cell growth measured after 48 hrs by MTT assay; type: functional, cell-based; settings: HepG2, 48 h; how it was run: as §2
# [13] = target: T1, Bromodomain-containing protein 4; test: Inhibition of biotinylated H4 K5,8,12,16Ac peptide binding to GST-tagged BRD4 bromodomain1 (unknown origin) measured after 60 mins by AlphaScreen assay
# [14] = Selectivity index, ratio of IC50 for cytotoxicity against human LO2 cells to IC50 for antifibrotic activity against human LX2 cells
# [15] = target: T1, Bromodomain-containing protein 4; test: Inhibition of BRD4 in human HLF1 cells assessed as reduction in collagen-1 protein expression measured after 24 hrs by Western blot analysis; type: cell-based
# How it was run: (§3)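 Cells (2.5 × 10^5 per well; A375 for c-Myc, HLF-1 for collagen I) were treated for 24 h and lysed on ice. Lysate was clarified at 12,000g for 15 min at 4 °C and protein measured by BCA. 20–40 µg was run on SDS-PAGE and blotted to PVDF, then blocked in 5% milk. Primary antibodies (c-Myc or collagen I, β-actin loading control) overnight, secondary antibody 1 h, fluorescent detection.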
# [16] = target: T1, Bromodomain-containing protein 4; test: Inhibition of BRD4 in human A375 cells assessed as reduction in c-MYC protein expression measured after 24 hrs by Western blot analysis; type: cell-based; how it was run: as §3
# [17] = target: T1, Bromodomain-containing protein 4; test: Inhibition of BRD4 in human HLF1 cells assessed as reduction in collagen-1 mRNA expression at 1 uM measured after 24 hrs by RT-PCR analysis; type: cell-based
# How it was run: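 HLF-1 cells (2.5 × 10^5 per well) were treated for 24 h. Total RNA was extracted, reverse-transcribed to cDNA, and collagen I transcript measured by quantitative RT-PCR.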
Structure (SMILES),inhibition [1],inhibition [2],IC50 [3],IC50 [4],IC50 [5],IC50 [6],IC50 [7],Activity [8],IC50 [9],IC50 [10],IC50 [11],IC50 [12],IC50 [13],Ratio IC50 [14],inhibition [15],inhibition [16],inhibition [17]
Cc1noc(C)c1Cn1c(=O)nc(-c2ccccc2)c2c3c(sc21)CCC3,23%,19.8%,> 300 µM,–,–,–,–,–,–,–,–,–,–,–,–,–,–
Cn1c(=O)nc(-c2ccccc2)c2c3c(sc21)CCCC3,42.6%,66.2%,> 300 µM,–,–,–,–,–,–,–,–,–,–,–,–,–,–
COc1cc(OC)c2c(=O)[nH]c(-c3cc(C)c(OCCO)c(C)c3)nc2c1 [APABETALONE],–,–,79.7 µM,42 µM,241 µM,53.1 µM,> 300 µM,inactive,236 µM,> 100 µM,52 µM,103 µM,–,–,–,–,–
CC(C)(C)C1CCc2c(sc3c2c(-c2ccccc2)nc(=O)n3Cc2ncccn2)C1 (stereo not given),70.4%,66.6%,152 µM,–,–,–,–,–,–,–,–,–,–,–,–,–,–
Cc1noc(C)c1Cn1c(=O)nc(-c2ccccc2)c2c3c(sc21)CCCCC3,84.4%,81.2%,140 µM,–,–,–,–,–,–,–,–,–,–,–,–,–,–
Cc1sc2c(c1C)C(c1ccc(Cl)cc1)=N[C@@H](CC(=O)OC(C)(C)C)c1nnc(C)n1-2,–,–,28.6 µM,21.1 µM,7.5 µM,13.1 µM,38 µM,Active,19.6 µM,54.2 µM,20.4 µM,11.3 µM,–,–,–,–,–
Cc1noc(C)c1Cn1c(=O)nc(-c2ccccc2Cl)c2c3c(sc21)CC(C(C)(C)C)CC3 (stereo not given),–,39.5%,11.3 µM,17.2 µM,11.1 µM,16.6 µM,69.2 µM,–,19.2 µM,–,12 µM,30 µM,1.6 µM,–,–,–,–
CC(C)(C)C1CCc2c(sc3c2c(-c2ccccc2)nc(=O)n3Cc2cnc(Cl)s2)C1 (stereo not given),–,28.3%,4.2 µM,6 µM,14.7 µM,31.9 µM,> 100 µM,–,54.4 µM,–,7.6 µM,2.4 µM,22.7 µM,–,–,–,–
CC(=O)Cn1c(=O)nc(-c2ccccc2)c2c3c(sc21)CCCC3,23.7%,17.2%,> 300 µM,–,–,–,–,–,–,–,–,–,–,–,–,–,–
O=c1nc(-c2ccc(Cl)cc2)c2c3c(sc2n1Cc1cnc(Cl)s1)CC(c1ccccc1)CC3 (stereo not given),44.9%,14.5%,98.2 µM,–,–,–,–,–,–,–,–,–,–,–,–,–,–
Cc1noc(C)c1Cn1c(=O)nc(-c2ccccc2)c2c3c(sc21)CC(C(C)(C)C)CC3 (stereo not given),–,41.2%,21.6 µM,23.1 µM,8 µM,29.6 µM,> 100 µM,–,20.1 µM,–,21.3 µM,10.9 µM,8.2 µM,–,–,–,–
CNC(=O)Cn1c(=O)nc(-c2ccccc2)c2c3c(sc21)CCCC3,38.5%,3.1%,> 300 µM,–,–,–,–,–,–,–,–,–,–,–,–,–,–
Cc1noc(C)c1Cn1c(=O)nc(-c2ccc(Cl)cc2)c2c3c(sc21)CC(c1ccccc1)CC3 (stereo not given),–,15.1%,28.8 µM,–,–,–,–,–,–,–,–,–,6 µM,–,–,–,–
Cc1noc(C)c1Cn1c(=O)nc(-c2ccc(Cl)c(Cl)c2)c2c3c(sc21)CC(C(C)(C)C)CC3 (stereo not given),–,29.9%,9.1 µM,16 µM,4.9 µM,24.5 µM,16.6 µM,Active,19.4 µM,33.2 µM,13.6 µM,14.5 µM,0.56 µM,3.6,Dose-dependent effect,Dose-dependent effect,Active
